Compounds with a hit are over-represented: about 8.9% of the library has one in this group of screens.
MT stabilize HCS – microtubule stabilization, imaging screen | HeLa tubulin immunostaining HCS, 24 h; share of cells brighter than vehicle mean+2SD | % tubulin-high responders, % at 10 µM | 200,000 compounds, 0.83% hits | AID 2205;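 active = plate Z-score above 3 for both tubulin-high and condensed-nucleus cell shares, with cell loss under 80%, at 10 µM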;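 note: anti alpha tubulin signal scored within the nucleus-defined area of each cell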
b-catenin transl – alters nuclear translocation of beta-catenin in HeLa cells | immunofluorescence imaging | nuclear translocation activity, % at 5 µM | 190,000 compounds, 0.3% hits | AID 1665;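 active = nuclear translocation activity above 50% at 5 µM, with a well cell count of 50 or more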;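 note: per-cell ratio of nuclear to cytoplasmic median beta-catenin stain intensity; plate controls were DMSO negative control for no effect and GSK-3 inhibitor IX positive control for full effect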
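test system = HeLa cells, endogenous beta-catenin | dosing = single 5 µM dose plus 0.02–20 µM confirmation series | times = compound treatment 24 h, 37°C, 5% CO2 | technique = beta-catenin immunofluorescence imaging with DAPI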
HSV augment – increases HSV replication in cells | AID 1956 | maximum fold increase | HSV replication augmentation in cells, fold increase | 220,000 compounds, 0.005% hits; in the data active = maximum fold increase above about 1.5; tested in PC3 cells
Dynein transport – dynein cargo transport inhibition; 220,000 compounds, 0.47% hits; z-score, hits read low; 3617.4 mouse cells, GR-EGFP nuclear translocation imaging; test concentration mostly 20 µM; stimulated with dexamethasone, 1 µM; active compounds read low;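 active = plate z-score of nuclear minus cytoplasmic receptor signal below a set negative limit, without overly bright fluorescence or cell loss, cut at about -3.5 in these data, passing the limit was not always enough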;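 note: z-score of nuclear minus cytoplasmic ring GR-EGFP intensity difference per well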
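Medium: Induction medium lacking tetracycline, stripped serum | Probe or stimulus: 1.0 µM final dexamethasone stimulus | Schedule: 48 h induction, then 1 h compound, then 30 min agonist, 37 °C | Signal: Automated 10x imaging of fixed Hoechst-stained cells | Evaluation: Per-cell GR-EGFP intensity, nucleus versus surrounding cytoplasmic ring, well-averaged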
L major viab – Leishmania major promastigote growth inhibition. inhibition, % at 10 µM. Leishmania major promastigotes, resazurin fluorescence viability. 200,000 compounds, 9% hits; in the data active = inhibition above about 50%;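 note: promastigotes grown with compound for 44 hours at 28 °C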
Active calls of the source: *; i = inactive; . = no result shown.

SMILES | MT stabilize HCS | b-catenin transl | HSV augment | Dynein transport | L major viab
COc1ccc(Cn2c(SCc3ccccc3C)nc3cc(OC)c(OC)cc3c2=N)cc1 | 35.1 | 9.3 | i | 0.0388 | 100.5*
COc1ccc(C(=O)CSc2n[nH]c(-c3ccncc3)n2)cc1[N+](=O)[O-] | 3.4 | . | i | -0.373 | 56.0*
O=C(N/N=C\c1ccc([N+](=O)[O-])o1)c1cncc(Br)c1 | . | 1.6 | i | 0.0427 | .
COC(=O)Cn1c(CN2CCC(Cc3ccccc3)CC2)nc2c1c(=O)n(C)c(=O)n2C | 2.3 | -0.2 | i | 2.32 | -2.0
Cc1ccc(C(=O)OCC(=O)c2c[nH]c3ccccc23)cc1NC(=O)c1ccco1 | 3.4 | -3.0 | i | 0.809 | 69.2*
Cc1ccc(-c2csc(NC(=O)CSc3nc4ccccc4c(=O)n3CCCN(C)C)n2)cc1 | 6.0 | 1.3 | i | 0.0387 | 100.5*
CC1CC(C)CN(C(=O)Cc2c(C(=O)O)[nH]c3ccc(Cl)cc23)C1 (stereo unspecified) | 2.8 | -0.7 | i | -0.241 | -5.4
CC(C)Cn1c(N)c(C(=O)COC(=O)c2cc(-c3ccco3)nc3ccccc23)c(=O)n(C)c1=O | 2.4 | -0.2 | . | -1.04 | 76.7*
COc1ccc(C)cc1N=Nc1ccc(O)c2ncccc12 | 5.8 | 1.3 | i | -0.504 | 100.3*
Cc1ccc2[nH]c(=O)c(C(c3nnnn3C3CCCC3)N(Cc3cccnc3)Cc3ccco3)cc2c1 (stereo unspecified) | 2.0 | 4.2 | i | 0.236 | 85.0*
Cc1ccc(NC(=S)N2CCC(N(C)CC3CCCO3)CC2)cc1 (stereo unspecified) | 1.7 | -0.9 | i | -0.103 | 75.6*
OCC1(CCc2ccccc2)CCN(Cc2cc(F)ccc2-n2cccn2)CC1 | 2.1 | 0.4 | i | -0.582 | 18.2
CCC1(C)Cc2ccccc2-c2nc(NCCO)n(-c3ccc(C)cc3)c(=O)c21 (stereo unspecified) | 0.5 | -1.9 | i | 0.0931 | 63.3*
COc1ccc2c(c1)C(C)=CC(C)(C)N2S(=O)(=O)c1ccc(C)cc1 | 8.6 | 62.6* | i | -0.749 | 97.7*
O=C(CN1CCCCC1)Nc1cccc(Oc2ccccc2)c1 | 2.6 | . | i | -0.178 | 4.7
CC1(C)CC2CC(C)(CN2S(=O)(=O)c2ccc(C(=O)Nc3cc(S(=O)(=O)N4CCOCC4)ccc3Cl)cc2)C1 (stereo unspecified) | 1.4 | . | i | 0.724 | 98.8*
CCn1c(C(=O)N2CCCC(C(=O)NCCc3ccc(C)cc3)C2)cc2sccc21 (stereo unspecified) | 3.2 | -4.0 | i | 0.921 | 7.9
Cc1ccc(C(=O)CNc2cccc([N+](=O)[O-])c2)cc1 | 2.1 | -0.1 | i | -0.305 | -8.6
COCCNC(=O)COC(=O)c1cccnc1SC | 0.8 | . | i | 0.527 | -4.6
COc1ccc(C(=O)NNC(=O)Cc2ccc([N+](=O)[O-])cc2)cc1 | 4.3 | 2.0 | i | 0.583 | -3.4
CC(c1ccco1)N(C(=O)c1ccccc1NS(=O)(=O)c1ccc(Cl)c([N+](=O)[O-])c1)c1ccccn1 (stereo unspecified) | 2.0 | . | i | -1.2 | 80.5*
CCCCNC(=S)N(C)/N=C/c1c(C)[nH]c2ccccc12 | 2.0 | . | i | -0.12 | 55.8*
CC(=O)N1CCN(c2ncnc3sc(-c4ccccc4)cc23)CC1 | 1.9 | -1.5 | i | 0.179 | 18.2
Cc1ccc2c(C)cc(=S)[nH]c2c1 | 1.5 | -4.8 | i | 0.351 | -4.1
O=C(C[n+]1ccc(/C=N/O)cc1)NCc1ccccc1 | . | -0.6 | i | -0.143 | .
SMILES | MT stabilize HCS | b-catenin transl | HSV augment | Dynein transport | L major viab
COc1ccc(-c2nc3ccccn3c2CN2CCN(c3ccccc3F)CC2)cc1 | 2.7 | -3.5 | i | -0.917 | 85.2*
C=CCCCCCCCCc1nc(SCC(=O)O)n[nH]1 | . | 2.3 | i | -0.285 | .
CC(=O)/C=C1\SC(CC(=O)O)C(=O)N1c1ccccc1 (stereo unspecified) | 2.2 | . | i | 2.48 | -4.6
Cc1noc(C)c1C(c1ccccc1)c1ccccc1 | 2.1 | -6.4 | i | 0.968 | 1.7
COc1ccc(OC2C(=O)N(Cc3ccc4c(c3)OCO4)C2c2sccc2C)cc1 (stereo unspecified) | 2.7 | -0.5 | . | -0.033 | 92.0*
COc1ccc(NC(=O)c2ccccc2)c([N+](=O)[O-])c1 | 4.1 | -2.2 | i | 0.169 | 6.8
CS(=O)(=O)N(CC(=O)NC1CCCCC1)Cc1ccc(F)cc1 | 1.2 | -2.0 | i | -0.0923 | -3.2
Oc1ccc(N=Nc2ccc3c(c2)OCCO3)c2cccnc12 | 4.0 | -2.3 | i | -0.705 | 100.3*
Cc1cccn2c(=O)c3cc(C#N)c(=N)n(CCN4CCOCC4)c3nc12 | 0.9 | . | . | -1.33 | -12.9

Screens from PubChem BioAssay.
